For one experiment, the species on record is Homo sapiens. Kind of experiment: (§1) Cytotoxicity against human embryo lung […] cells at 30 uM by MTT assay. The class given is functional. A digest of the protocol: (§2)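 HLF cells were seeded at about 3000 per well and grown 24 h before treatment. The number of viable cells at treatment (t = 0) was measured to correct for differences in starting cell number. At the read times, MTT tetrazolium salt and phenazine methosulfate were added directly to the medium for 2–3 h.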
In general terms: Formazan colour is commonly taken as a measure of viable cells.

Experiment [1] is described as follows: as §1. The class given is functional. An outline of the steps: as §2
Experiment [2] has as its target T1, Activin receptor type-1B (Homo sapiens) (UniProt P36896).
T1 sequence (whole entry): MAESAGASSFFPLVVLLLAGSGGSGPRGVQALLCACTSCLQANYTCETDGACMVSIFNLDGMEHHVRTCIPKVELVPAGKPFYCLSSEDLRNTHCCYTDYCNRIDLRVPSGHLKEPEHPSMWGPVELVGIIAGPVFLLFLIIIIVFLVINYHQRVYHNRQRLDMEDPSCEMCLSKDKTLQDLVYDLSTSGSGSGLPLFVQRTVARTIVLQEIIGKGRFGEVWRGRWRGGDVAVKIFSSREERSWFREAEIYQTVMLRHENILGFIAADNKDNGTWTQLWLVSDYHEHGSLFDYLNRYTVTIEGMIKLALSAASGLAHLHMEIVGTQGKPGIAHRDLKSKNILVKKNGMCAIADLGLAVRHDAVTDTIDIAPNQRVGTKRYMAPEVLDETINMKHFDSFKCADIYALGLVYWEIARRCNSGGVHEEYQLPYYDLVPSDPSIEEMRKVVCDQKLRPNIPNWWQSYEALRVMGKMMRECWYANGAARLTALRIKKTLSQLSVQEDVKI
Put plainly: Inhibition of ALK4 expressed in baculovirus/Sf9 cells assessed as inhibition of receptor autophosphorylation at 1 uM after 3 hrs. An outline of the steps: (§3)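 Kinase carried a C-terminal 6-His tag and was purified on a Ni2+ affinity column. The purified kinase was preincubated with compound for 30 min at 37 °C. The reaction was started with 10–8 mol/L ATP plus Smad3 substrate and run 3 h at 30 °C. Autophosphorylation was quantified from ATP consumed, using a luminescent ATP detection assay.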

Experiment [3] addresses T2, Activin receptor type-1C (Homo sapiens) (UniProt Q8NER5).
T2 sequence (whole entry): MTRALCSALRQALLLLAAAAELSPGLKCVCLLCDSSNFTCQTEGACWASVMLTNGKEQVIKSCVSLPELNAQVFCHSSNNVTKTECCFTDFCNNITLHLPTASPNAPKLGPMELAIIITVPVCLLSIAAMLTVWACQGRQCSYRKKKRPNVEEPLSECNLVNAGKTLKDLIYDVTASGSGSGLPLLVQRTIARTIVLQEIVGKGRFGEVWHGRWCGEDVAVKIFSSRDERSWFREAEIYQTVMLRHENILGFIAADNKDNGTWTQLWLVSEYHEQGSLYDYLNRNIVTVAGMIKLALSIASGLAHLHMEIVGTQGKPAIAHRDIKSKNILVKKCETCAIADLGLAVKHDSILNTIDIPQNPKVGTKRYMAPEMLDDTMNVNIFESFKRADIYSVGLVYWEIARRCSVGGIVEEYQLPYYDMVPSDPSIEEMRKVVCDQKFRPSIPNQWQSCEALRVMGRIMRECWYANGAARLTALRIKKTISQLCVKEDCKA
Put plainly: Inhibition of ALK7 expressed in baculovirus/Sf9 cells assessed as inhibition of receptor autophosphorylation at 1 uM after 3 hrs. A digest of the protocol:
as §3

Experiment [4] has as its target T1, Activin receptor type-1B (Homo sapiens). Put plainly: Inhibition of ALK4 expressed in baculovirus/Sf9 cells assessed as inhibition of receptor autophosphorylation at 0.1 uM after 3 hrs. A digest of the protocol:
as §3

The target of experiment [5] is T2, Activin receptor type-1C (Homo sapiens). Kind of experiment: Inhibition of ALK7 expressed in baculovirus/Sf9 cells assessed as inhibition of receptor autophosphorylation at 0.1 uM after 3 hrs. A digest of the protocol: as §3
A short description of experiment [6]: Selectivity for ALK5 over ALK4. A digest of the protocol:
(§4)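 Purified C-terminally 6-His-tagged ALK4, ALK5 and ALK7, each run in a separate autophosphorylation assay. Each enzyme was preincubated with a range of compound concentrations for 30 min at 37 °C. Reactions were started with 10–8 mol/L ATP plus Smad3 and run 3 h at 30 °C. Phosphorylation was quantified as ATP consumed, using a luminescent ATP assay. Selectivity was obtained by comparing activity across the kinases.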

Experiment [7] can be described thus: Selectivity for ALK5 over ALK7. A digest of the protocol: as §4
The nature of experiment [8]: Selectivity for ALK4 over ALK5. A digest of the protocol:
as §4

A short description of experiment [9]: Selectivity for ALK4 over ALK7. An outline of the steps:
as §4

Molecules are shown by their SMILES. Activity calls are given as the source filed them. The rule behind the calls is not given here. Bounds are passed on as bounds.

Consider `Cc1cccc(-c2nc(C(C)(C)C)cn2-c2ccc3c(c2)OCCO3)n1`, for which, in the experiment filed under Homo sapiens, the result was inactive.
In experiment [1], `Cc1cccc(-c2nc(-c3ccc(C(N)=O)cc3)cn2-c2ccc3c(c2)OCCO3)n1` gave an Activity of 0.7%. Moreover, the inhibition in [2] amounted to 49.3%; in experiment [3], 25%; in experiment [4], 28.5%; in experiment [5], 13.4%.
The matching figures for `Cc1cccc(-c2nc(-c3ccc(C#N)cc3)cn2-c2ccc3c(c2)OCO3)n1`: 4%, 76.9%, 44.6%, 45.5% and 33.9%.
Consider `NC(=O)c1ccc(-c2cc(-c3ccc(F)cc3)n(-c3ccccc3O)n2)cc1`, for which the result in the experiment listed under Homo sapiens was inactive.
For `O=C(O)c1ccc(-c2cc(-c3ccc4c(c3)OCO4)n(-c3ccccc3F)n2)cc1`, the Activity in experiment [1] stood at 5.4%.
With `OCc1ccc(-c2cc(-c3ccc4c(c3)OCO4)n(-c3ccccc3F)n2)cc1`, in the experiment filed under Homo sapiens, the outcome was inactive.
Same read-out and setting: as for `NC(=O)c1ccc(-c2cc(-c3ccccn3)n(-c3ccc4c(c3)OCO4)n2)cc1`, the entry is “inactive”.
As to `NC(=O)c1ccc(-c2cc(-c3ccc4c(c3)OCO4)n(-c3ccccc3C(F)(F)F)n2)cc1`, in the experiment listed under Homo sapiens, the result was inactive.
In turn, `Cc1cccc(-c2nc(C(C)(C)C)cn2-c2ccc(F)cc2)n1` yielded an Activity in [1] of 59%.
The same measure, in the same setting: next, `NC(=O)c1ccc(-c2cc(-c3ccc(F)cc3)n(-c3ccccn3)n2)cc1`: 23.7%.
As to `COc1ccc(-n2cc(-c3ccc(C#N)cc3)nc2-c2cccc(C)n2)cc1F`, in experiment [1], the Activity was determined as 57%.
As to `COc1ccccc1-n1nc(-c2ccc(C(N)=O)cc2)cc1-c1ccc(F)cc1`, the outcome in the experiment listed under Homo sapiens was inactive.
In experiment [1], `NC(=O)c1ccc(-c2cc(-c3ccc4c(c3)OCO4)n(-c3ccccn3)n2)cc1` returned an Activity of 26.7%. Besides, the inhibition in experiment [2] came out at 74.7%; in experiment [3], 57.3%; in [4], 70%; in experiment [5] it was 35.5%.
As for `NC(=O)c1ccc(-c2cn(-c3ccc4c(c3)OCCO4)c(-c3ccccn3)n2)cc1`, the Activity in experiment [1] is recorded as 21%.
On to `NC(=O)c1ccc(-c2cc(-c3ccc4c(c3)OCO4)n(-c3ccccc3)n2)cc1`, for which, in the experiment filed under Homo sapiens, the outcome was inactive.
The same measure, in the same setting: next, `NC(=O)c1ccc(-c2cc(-c3ccc4c(c3)OCO4)n(-c3nccs3)n2)cc1`: “inactive”.
On to `Cc1cccc(-n2nc(-c3ccc(C(N)=O)cc3)cc2-c2ccc3c(c2)OCO3)n1`, for which the Activity in experiment [1] stood at 5.6%. Further, the inhibition was 66.8% in experiment [2], 64% in experiment [3], 39.4% in experiment [4] and 4.2% in experiment [5]. Also, the Selectivity ratio in experiment [6] and in experiment [7] was 10 in each case.
`NC(=O)c1ccc(-c2cc(-c3ccc(F)cc3)n(-c3ccccc3F)n2)cc1` returned an Activity in experiment [1] of 19.54%.
On the same count and under the same terms, next, `NC(=O)c1ccc(-c2nc(-c3ccccn3)c(-c3ccc4c(c3)OCO4)[nH]2)cc1` [SB-431542]: 55%.
Turning to `COc1ccc(-c2cc(-c3ccc(C(N)=O)cc3)nn2-c2ccccc2F)cc1OC`, the Activity in experiment [1] is 19.4%. Besides, the inhibition in [2] worked out at 70.4%; in experiment [3], 65.8%; in experiment [4], 32.1%; in [5], 5.3%.
For `N#Cc1ccc(-c2cc(-c3ccc4c(c3)OCO4)n(-c3ccccc3F)n2)cc1`, the result in the experiment listed under Homo sapiens was inactive.
`COc1ccccc1-n1nc(-c2ccc(C(N)=O)cc2)cc1-c1ccc2c(c1)OCO2`: in the experiment listed under Homo sapiens, the outcome was inactive.
Regarding `NC(=O)c1ccc(-c2cn(-c3ccc4c(c3)OCO4)c(-c3ccccn3)n2)cc1`, the Activity in experiment [1] was 21.6%. Also, the inhibition came to 73.7% in experiment [2], 54.8% in [3], 65.6% in [4] and 24.5% in experiment [5].
The matching figures for `Cc1cccc(-c2nc(-c3ccc(C(N)=O)cc3)cn2-c2ccc(F)cc2)n1`: 19.1%, 34.5%, 35.1%, 25% and 16.2%.
For `N#Cc1ccc(-c2cc(-c3ccc4c(c3)OCO4)n(-c3ccccn3)n2)cc1`, in the experiment listed under Homo sapiens, the result was inactive.
In experiment [1], `Cc1cccc(-c2nc(-c3ccc(C(N)=O)cc3)cn2-c2ccc3c(c2)OCO3)n1` came in with an Activity of 14.9%. Further, the inhibition was determined as 29.8% in [2], 41.3% in [3], 15.6% in experiment [4] and 4.5% in experiment [5].
Consider `Cc1cccc(-c2nc(-c3ccc(C#N)cc3)cn2-c2ccc3c(c2)OCCO3)n1`, for which the Activity in experiment [1] was 28%.
For the compound `Cc1cccc(-c2nc(-c3ccc(C#N)cc3)cn2-c2ccc(F)cc2)n1`, the Activity in experiment [1] amounted to 20.2%.
As for `NC(=O)c1ccc(-c2cc(-c3ccccc3F)n(-c3ccc4c(c3)OCO4)n2)cc1`, in experiment [1], the Activity is 0.52%. Also, the inhibition in experiment [2] is 41.9%; in [3], 57.4%; in experiment [4], 3.2%; in [5] it was 50.9%.
`COc1ccc(-c2cc(-c3ccc(C(N)=O)cc3)nn2-c2ccccn2)cc1OC` came in with an Activity in [1] of 5.3%.
`NC(=O)c1ccc(-c2cn(-c3ccc4c(c3)OCO4)c(-c3ccccc3F)n2)cc1`: the outcome in the experiment filed under Homo sapiens was inactive.
For the compound `NC(=O)c1ccc(-c2cc(-c3ccc(O)c(O)c3)n(-c3ccccc3O)n2)cc1`, the Activity in [1] was determined as 48.9%. Further, the Selectivity ratio in experiment [8] and in experiment [9] was > 10 throughout. Further, the inhibition in [2] was 93.7%; in experiment [3], 56.5%; in experiment [4], 73.8%; in experiment [5], 34.8%.
The compound `Cc1cccc(-n2nc(-c3ccc(C#N)cc3)cc2-c2ccc3c(c2)OCO3)n1` had an Activity in [1] of 15.4%. The inhibition stood at 77.7% in [2], 73.4% in [3], 53.6% in [4] and 31.4% in experiment [5].
On to `COc1ccc(-c2cc(-c3ccc(C#N)cc3)nn2-c2ccccc2F)cc1OC`, for which, in the experiment filed under Homo sapiens, the outcome was inactive.
In [1], `N#Cc1ccc(-c2cn(-c3ccc4c(c3)OCO4)c(-c3ccccc3F)n2)cc1` registered an Activity of 12.3%. Further, the inhibition in experiment [2] came to 36.6%; in [3], 63.6%; in experiment [4], 13.3%; in [5], 30.5%.
In the case of `COc1ccc(-n2cc(-c3ccc(C(N)=O)cc3)nc2-c2cccc(C)n2)cc1F`, the Activity in experiment [1] is listed as 9.1%.
`N#Cc1ccc(-c2cc(-c3ccccc3F)n(-c3ccc4c(c3)OCO4)n2)cc1` yielded an Activity in [1] of 57.5%.
The same measure, in the same setting: as for `COc1ccc(-n2cc(C(C)(C)C)nc2-c2cccc(C)n2)cc1F`, the figure is 22.1%.
For `COc1ccc(-c2cc(-c3ccc(C#N)cc3)nn2-c2ccccn2)cc1OC`, in the experiment listed under Homo sapiens, the result was inactive.
On to `NC(=O)c1ccc(-c2cc(-c3ccc4c(c3)OCO4)n(-c3ccccc3F)n2)cc1`, for which the outcome in the experiment filed under Homo sapiens was inactive. Moreover, the inhibition in [2] is 50.7%; in experiment [3], 39.1%; in experiment [4] it was 15.5%; in experiment [5], 22.7%.
Turning to `Cc1cccc(-c2nc(C(C)(C)C)cn2-c2ccc3c(c2)OCO3)n1`, the Activity in experiment [1] is on record as 7.3%.

Broadly, the inhibition is the share of the control response that was lost under treatment.

The values are drawn from ChEMBL document CHEMBL1154039, “Synthesis and biological evaluation of 1,2,4-trisubstituted imidazoles and 1,3,5-trisubstituted pyrazoles as inhibitors of transforming growth factor beta type 1 receptor (ALK5)” (Bioorg Med Chem Lett, 2009).
